According to ChEMBL document CHEMBL4513216, “Probing the Open Global Health Chemical Diversity Library for Multistage-Active Starting Points for Next-Generation Antimalarials” (ACS Infect Dis, 2020):

Assay: Toxicity liver stage against HepG2, at 10uM
Type: cell-based
Design: test concentration 10 uM, cell line HepG2-A16-CD81EGFP
Settings: human, HepG2-A16-CD81EGFP cells; read-out: INHIBITION
Outline: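 Uninfected HepG2-A16-CD81EGFP cells, 3 × 10^3 per well, 1536-well, plated on prespotted compound at 10 μM final, parasite-free screening media added to match infected plates; puromycin 10 μM positive, DMSO 0.5% negative; run in parallel with 48 h PbLuc assay at 37 °C, 5% CO2; viability by CellTiter-Glo luminescence, normalized to controls.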

Compound | cytotoxicity at 10 µM [%]
O=c1ncn(-c2ccccc2F)c2ncccc12 | -2.26
CCCN(CCC)C1(Cc2cc(-c3cccc(O)c3)on2)COC1 | -1.19
O=C(Cc1ccccc1)NC[C@H]1Cn2ccnc2CO1 | 0.148
CC(C)CCc1n[nH]c(C(=O)O)c1Cl | -5.47
COCCN1C[C@@H]2CN(S(=O)(=O)c3cccs3)C[C@@H]2C1=O | 0.258
NC(=O)N1CC[C@H]2CO[C@H](CNC(=O)c3ccnnc3)[C@H]2C1 | -4.7
CC(C)c1nc(-c2cc(C(=O)NCCCO)c3ccccn23)cs1 | 9.7
Cc1cccc(CN2C[C@@H]3OCCN(C)[C@@H]3C2)n1 | 1.73
COCc1ncn2c1CN(C(=O)Nc1ccccc1)CC2 | 0.763
Cn1cccc1CN1CCc2ncnc(-c3cccnc3)c2CC1 | 9.03
COCCO[C@H]1CCN(C(=O)c2ccco2)[C@H]1Cc1cnn(C)c1 | 2.4
O=C(c1ccccc1)N1CC[C@H]2C[C@@H](c3nccs3)O[C@@H]2C1 | -5.44
Cc1ccc(-c2cc(C(=O)O)sn2)cc1 | 2.2
CCCc1nnsc1C(=O)NCC1CCN(S(C)(=O)=O)CC1 | -19.7
Cn1c(SCC(N)=O)nnc1-c1csc2c1CCCC2 | 36.2
Cc1cnc(CCNC(=O)C2CCN(S(=O)(=O)c3ccc(F)cc3)C2)s1 (stereo not drawn) | 2.56
CC(=O)N1CCC(C(=O)c2cnn(-c3ccccc3)c2N)C1 (stereo not drawn) | 5.54
CNc1nccnc1C1CN(C(=O)c2cc[nH]n2)CCO1 (stereo not drawn) | -12.3
CNC(=O)C1CN(Cc2cc(C)on2)CCN(C(C)=O)C1 (stereo not drawn) | -3.02
Cc1ncsc1C(=O)N1CCC(c2ncncc2-c2ccnc(N)c2)C1 (stereo not drawn) | -0.197
COCCNC(=O)c1cc(C)nc(C2CCN(C)CC2)n1 | -2.48
CCC(=O)N1CCC(c2nc3c(c(NC)n2)CN(C)CC3)C1 (stereo not drawn) | -3.74
O=C(CC1CCCC1)N1CCOC(c2nc(-c3ncccn3)no2)C1 (stereo not drawn) | -13.2

Compound | cytotoxicity at 10 µM [%]
CNC(=O)Nc1cnc2cc(Cl)ccc2c1O | -30
Cc1nccn1-c1cncc(C2CCCN2Cc2cccnc2)n1 (stereo not drawn) | -20.4
CC(O)CN1CCN(Cc2cccc(C#N)c2)CC1 (stereo not drawn) | 9.56
O=C(CSc1nnc(N2CCCC2)s1)NC(=O)Nc1ccccc1 | 3.59
CCOC(C)c1nc(COc2nc(C)no2)cs1 (stereo not drawn) | -1.64
COc1ccccc1C1(CNc2cn[nH]c(=O)c2Cl)CC1 | 54.8
CN1CCN(C2CCN(Cc3cn4ccccc4n3)CC2)C1=O | 19.1
Cc1cccc(N2CCC(NC(C)c3cccs3)CC2)n1 (stereo not drawn) | -17.2
Cc1[nH]ncc1CCCNC(=O)N1CCN2CCCCC2C1 (stereo not drawn) | 5.8
Cc1ccc(C)c(Oc2ccc(CNC(=O)C3CNC(=O)N3)cn2)c1 (stereo not drawn) | 0.577
Cc1ccc(CN(C)C(=O)CN2CCc3ccccc3C2)o1 | -6.9
COc1ncnc(N(C)C)c1NC(=O)c1cscc1C | -1.7
FC(F)(F)Sc1ccccc1NCc1nc(C2CC2)no1 | 0.858
Cc1ccc(N2CCCC(N(C)c3nn4cc(C)nc4s3)C2)nn1 (stereo not drawn) | 8.45
CNS(=O)(=O)c1ccccc1N1CCN(C(=O)C(C)C)CC1 | 4
CCOCCS(=O)(=O)Cc1ccn(-c2cccc(F)c2)n1 | 4.48
Cc1nn(C)c(N(C)C)c1CNCc1cccc(Br)c1 | -7.98
CCOCCNC(=O)Nc1cccc(-c2nccn2C)c1 | -3.26
CC(=O)N1CCN(C(=O)C(C)OCC(F)(F)F)CC1 (stereo not drawn) | -10.8
Cc1cccc(C(=O)N2CCN(c3ccccc3F)CC2)n1 | 1.83
COC(=O)C(C)(C)NC(=O)C1CC(=O)N(CC(C)C)C1 (stereo not drawn) | -152
N#Cc1ncn(CCC(=O)Nc2cc(Cl)ccc2Cl)n1 | -161
Clc1cncc(N2CCCC2c2nnc3n2CCCCC3)n1 (stereo not drawn) | -7.44

Compound | cytotoxicity at 10 µM [%]
CCC(NC(=O)Nc1ccc(OC)c(C)c1)c1noc(C)n1 (stereo not drawn) | -12
O=C(Nc1cc(C2CCOCC2)[nH]n1)c1cscn1 | -7.84
CN(C(=O)CCOc1ccccc1)C1CCN(CC2CCOC2)CC1 (stereo not drawn) | -7.7
O=C(NCCCO)Nc1ccccc1 | 1.52
COc1ccc(CNc2nnc(CC(C)(C)C)o2)cc1C#N | -10.1
Cn1cc(-c2cccc(CNC(=O)N3CCC[C@@H]3CO)c2)cn1 | -5.89
c1cnc(N2CCC(NCc3cnc(C4CCC4)s3)CC2)nc1 | 4.24
Cc1cc2c(cc1C)C(NC1CC1)CCCO2 (stereo not drawn) | 4.57
CC(C)S(=O)(=O)Cc1cccc(NC(=O)c2ccc[nH]2)c1 | -0.118
CC(C)c1nc(C2CCCN2c2cnc3ccccc3n2)no1 (stereo not drawn) | -3.13
Cc1csc2ncc(-c3ccnc(N4CCC[C@@H]4CO)n3)c(=O)n12 | -11.3
CCCn1ncnc1C(C)NC(=O)C1CCN(C(=O)C2CC2)CC1 (stereo not drawn) | -147
COc1ccccc1[C@@H]1CN(Cc2ccncc2)C[C@H]1C(=O)O | -4.23
COc1cc2c(cc1CN1CCC3(CCCN(C)C3=O)C1)OCCO2 (stereo not drawn) | 6.33
CC(C)(CN1CCC2(CCNCC2)CC1)N1CCOCC1 | -148
Cc1nn(CCN2CCSCC2)cc1CNCC1CC1 | -7.03
CC(=O)N1CCN(C(=O)c2snnc2C)[C@H]2CS(=O)(=O)C[C@H]21 | -0.145
Cc1cccc(CN2C(=O)OCC2CO)c1F (stereo not drawn) | -2.13
Cc1c(C(=O)N2CCC(O)(CN(C)C)C2)c2cc(O)ccc2n1C (stereo not drawn) | -120
O=C(NCCC1COc2ccccc2O1)c1ccc(-c2cc[nH]n2)nc1 (stereo not drawn) | -6.84
O=C(NCc1csc(-c2cccs2)n1)C1NCCc2[nH]cnc21 (stereo not drawn) | -0.798
Cc1cnc(N2CCCC3(CCOCC3)C2)nc1 | -116
CC(C)C[C@H]1CN(c2nc3c(cc2C(N)=O)CCC3)CC[C@@]1(C)O | -4.51

Compound | cytotoxicity at 10 µM [%]
O=C(CC1COCCN1)N1CCCN(C2Cc3ccccc3C2)CC1 (stereo not drawn) | -139
O=C(c1scc2c1OCCO2)N1CCOC(Cc2cccc(F)c2)C1 (stereo not drawn) | 4.78
CCn1c(Cn2cncn2)nnc1C1CCN(Cc2ccncc2)CC1 | 12.3
Cc1cc(F)ccc1OC1(C(=O)O)CCN(Cc2ccncc2)CC1 | -8.31
Cc1ccc([C@@H]2CN(S(=O)(=O)C(C)C)C[C@H]2N(C)C)cc1 | -0.368
NC(=O)CSc1nccc(-c2ccc3c(c2)OCO3)n1 | -7.38
Cc1nc(C)c(CN2CCC(N(C)Cc3nnc(C4CC4)o3)C2)s1 (stereo not drawn) | -4.18
O=C(CCOc1ccccc1F)N1CCCCC1Cn1cccn1 (stereo not drawn) | -4.47
Cc1nc(C(C)C)sc1C(=O)NCCn1nc2ccccn2c1=O | -12
NC(=O)C1CN(C(=O)Nc2ccc(SC(F)(F)F)cc2)CCO1 (stereo not drawn) | -12.9
COc1c(C2CCCN2Cc2nc(-c3ccco3)no2)c(C)nn1C (stereo not drawn) | -10.2
COc1ccnc(N2CCN(C(=O)c3ccn(C)c(=O)c3)CC2)n1 | -13.7
COc1c(CNCc2cccc(Cn3cncn3)c2)c(C)nn1C | -11.2
Cc1nn(CC(C)C)c(N(C)C)c1CNCc1ccccc1CO | -15.2
Cc1nn(C)c(N(C)C)c1CNCCS(C)(=O)=O | -17.4
CC(C)Oc1ccc(C(=O)N2CCCCC2Cn2cccn2)cn1 (stereo not drawn) | -14.9
CCc1nc(CN2CCCC(NCc3nc4ccccc4o3)C2)no1 (stereo not drawn) | -3.81
CS(=O)(=O)c1ccc(CNC(=O)Nc2cn[nH]c2)cc1 | -1.88
CN(Cc1ccc(F)cc1)C(=O)NCc1nnc2n1CCC2 | -17.8
COc1ccc(-c2cnc(CN3CCCC3Cn3cccn3)o2)cc1 (stereo not drawn) | -5.71
CC(C)c1noc(CCC(=O)NCC2CCC(C(N)=O)CC2)n1 (stereo not drawn) | -31.6
CCS(=O)(=O)c1ccccc1C(=O)N1CCCC(n2cccn2)C1 (stereo not drawn) | -29.9
CCc1nc(C2CCCN2C(=O)c2ccc3c(c2)[nH]c(=O)n3C)no1 (stereo not drawn) | 1.04

Compound | cytotoxicity at 10 µM [%]
Cc1cc(C)n(CC2CN(c3ncnc4[nH]ccc34)CCO2)n1 (stereo not drawn) | -6.88
O=C(c1cnc(-c2cnccn2)s1)N1CCCC1Cn1cccn1 (stereo not drawn) | -3.99
O=C(CCOCC(F)(F)F)N1CCCC1c1noc(C2CC2)n1 (stereo not drawn) | 0.111
CCCc1nc(CN2CCc3c(ncn3C3CC3)C2)cs1 | -0.0225
CCCc1nc(C)c(C(=O)NCCN2CCCCC2)s1 | -0.906
Cc1noc(C2CCCN(C(=O)c3ccc(F)cc3F)C2)n1 (stereo not drawn) | 2.01
O=C(c1ccccn1)N1CCC(Nc2cccnn2)CC1 | -0.121
Cc1cnn(CC2CCCCN2Cc2cc(C)on2)c1 (stereo not drawn) | -5.36
Cc1nn2cccnc2c1C(=O)N1CCCC(n2ccnc2)C1 (stereo not drawn) | -4.62
CCNc1cc2c(nn1)CCN(C(=O)c1ccc(CNC(C)=O)o1)C2 | -10.8
CC(Cn1cccn1)NC(=O)NCc1cccnc1OC1CCCC1 (stereo not drawn) | 4.86
Cc1nc(C)n(CC2CCCCN2CCC(=O)Nc2cc(C)on2)n1 (stereo not drawn) | -2.86
COc1ccc(CN(C)CC2CCCN2c2cccnn2)cc1F (stereo not drawn) | 4.48
CNC(=O)[C@@H](c1ccccc1OC)N1CCC[C@H]1C(=O)NC(C)(C)C | -6.67
c1cc(CNCC2Cn3nncc3CO2)co1 (stereo not drawn) | 7.8
CCS(=O)(=O)N1CCCC2(CCCN2Cc2cccc(F)c2)C1 (stereo not drawn) | -141
Cc1cnc(N2C[C@H]3CCN(CC4CC4)C[C@H]3C2)nc1 | 6.34
Cc1ccc(S(=O)(=O)NC(C)(C)CN)c(F)c1 | -8.73
O=C(c1ccccc1)N1CCC2(CCCN2c2ncccn2)CC1 | -127
CN(C)S(=O)(=O)N1C[C@@H]2C[C@H](C(=O)Nc3ccccc3)[C@H](C1)O2 | 5.86
O=C(Nc1ccc(F)cc1)N1C[C@@H]2CC[C@H]1CN(Cc1cccnc1)C2 | -13.4
